Fewer inactive variants are shown than the library holds.
B1: tRNA (parent)
chain: GUUCCGUUGGCGUAAUGGUAACGCGUCUCCCUCCUAAGGAGAAGACUGCGGGUUCGAGUCCCGUACGGAACG

Variants of: B1
Assay: yeast fitness relative to wild type (ratio to wild type); higher = fitter; tRNA-Arg(CCU), competitive growth, 37 C, YPD
How it was run: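 A pool of Saccharomyces cerevisiae strains, each with a tRNA-Arg(CCU) gene variant at the native genomic locus, was competed in YPD at 37°C for 24 hours across six parallel replicates. The variants had been chemically synthesised at a 3% per-site mutation rate over 69 sites, and gene amplicons before and after competition were read by 100-nucleotide paired-end sequencing. Darwinian fitness relative to wild type rested on changes in genotype frequencies. Genotypes required ≥ 100 starting reads, and estimates < 0.5 were set to 0.5.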

Variant	yeast fitness
C5A A14C G23A C24G A36U G63A G68A	0.579
C5A A65U	0.723
C4U U7A U8A A65U	≤ 0.5
C4U G44C C55G A69U	≤ 0.5
C4U U7G A37G	0.536
C5A A20U C31G C61U	≤ 0.5
C4U U35C A36G G44C	0.708
C4U G38A G58C C66U	≤ 0.5
C5A A40G C49U	0.548
C5A A21C	0.821
C4U U19A C31G A65C C66U	≤ 0.5
C4U U28C C49G	0.598
C4U U7G A14U	≤ 0.5
C5A A42G C49G U54C G63C A70U	≤ 0.5
C4U G25C G67A	0.719
C4U U26C A36C	≤ 0.5
C4U U19C C31A G41C C55A	≤ 0.5
C4U U32C C34U G38A	≤ 0.5
C4U U7A A36U A45U A57G A70G	≤ 0.5
C5A A14G C24A G63A A69U	≤ 0.5
C5A A20G U26C A40C	≤ 0.5
C5A A15C C30A A42U C55U C66A	≤ 0.5
C4U U19C C31A G41C	0.53
C4U U8G A15U C62U	≤ 0.5

Variant	yeast fitness
C5A A15U G38C G39A A43C C60G A65C	≤ 0.5
C4U G51C	0.637
C4U G51A	0.942
C4U U16C G48C	0.702
C4U U8C A40U G50C	≤ 0.5
C4U U35A A36U C61U	≤ 0.5
C5A A57C	0.719
C5A A57G	0.767
C4U U35C C61A	0.555
C5A A43C A65U	≤ 0.5
C5A A43C A69U A70C	0.769
C4U U64A A70U	0.66
C4U U47C G52C C61A	≤ 0.5
C4U U28G G38A A43G C46A C49U	0.608
C4U U16C C24U	0.675
C5A A14G C22G C62G	≤ 0.5
C4U G56A C60U	≤ 0.5
C4U U47A	0.86
C4U U47G	0.616
C4U U47C	1.06
C4U G41C A65G	0.65
C4U G41A A42C	≤ 0.5
C5A A21C A43U C46G G50U C61G	≤ 0.5
C5A A14G A43U	≤ 0.5

Variant	yeast fitness
C5A A20G A65U	≤ 0.5
C4U U16A A20G	0.665
C4U U16A A20C	0.58
C5A C11A A42U U53A A57C A65G	≤ 0.5
C5A A20U A21U C34G A65G G67A	≤ 0.5
C4U G44C A70C	0.782
C4U U8G G12A U54G	≤ 0.5
C5A A21G C31G G56C U59A C60G C62G A70C	≤ 0.5
C4U U7A C33G A42C	≤ 0.5
C4U G38C G41A C61G	0.707
C4U U26G G44A	0.591
C5A A20U C27A A42G A43G A57C G67C	0.565
C4U G56A U59C A65C A70G	≤ 0.5
C4U G63A C66U	0.792
C5A A20U C31G G58A C62U A69C	≤ 0.5
C4U G44C C46A G56C	≤ 0.5
C5A A21C C30G C55G A70G	≤ 0.5
C4U U7A U54G	≤ 0.5
C4U U19C C29A A70U	0.632
C4U G52A C60A	0.823
C5A A21C A43U C46G	0.541
C5A A20C A36C A45C	≤ 0.5
C4U U32A U64G	≤ 0.5
C5A A14C A15G C49A	0.572

Variant	yeast fitness
C4U U16A G23A A36G C49G	≤ 0.5
C5A A40U G48C G63A	≤ 0.5
C4U G58C U64A	0.848
C4U U35C G50A C66A	0.689
C4U U7C G10A A14U C27G A36G	0.505
C5A A21G U32G	≤ 0.5
C5A A20U A36G	≤ 0.5
C5A A20C C29G A65U	≤ 0.5
C4U U16A A20U U28C U35C G39C A42C G48A	≤ 0.5
C5A C11A G17C A43U U59A	≤ 0.5
C5A A21C C30G C34U G58C	≤ 0.5
C4U U16C A42C	0.579
C4U U16C A42G	0.72
C4U U13C C66U A70C	0.618
C5A A20C C22A C24U C31U	0.685
C4U G41C G51C G58C	≤ 0.5
C4U U7A G10C C27G U32A	≤ 0.5
C5A C11G A21U U28C	≤ 0.5
C4U U13A A14U U32A G58C	≤ 0.5
C5A A20U C29A G68A	≤ 0.5
C5A A21G C24U A45U A57U	0.603
C4U U28G C60A	0.503
C4U G52A A70C	0.646
C4U G39A G67A	0.61

Variant	yeast fitness
C4U U7A C62G	≤ 0.5
C5A A20U A37G	≤ 0.5
C4U U7C C49G	0.534
C4U G52A C55U U64C	≤ 0.5
C5A A21C C34G C60G A70G	≤ 0.5
C5A A21C A43U C46G C61G	≤ 0.5
C4U U16A A20G C49U C66U	≤ 0.5
C5A A43U	0.783
C5A A43G	0.903
C5A A43C	0.987
C5A A37G A65U	0.532
C4U U28C G38C C61U	≤ 0.5
C5A A21U G50A	≤ 0.5
C5A A20U A70G	≤ 0.5
C5A A40G A65G	0.605
C4U U19A A37G G44C A57U G68C	≤ 0.5
C5A A15U A21U U32C	≤ 0.5
C5A A21C C30G C34U G38C C49U A70C	0.551
C4U U26G C62G A70U	≤ 0.5
C5A A15G C34U A40C G56A G63A	≤ 0.5
C4U G52A	0.727
C5A A57G C66U	≤ 0.5
C5A A21U C24U C27G	≤ 0.5
C4U U16A A37U C55G	≤ 0.5

Variant	yeast fitness
C5A A45U A69U	0.801
C4U U13C C24U C49U	≤ 0.5
C4U G48C C55G A69U	≤ 0.5
C5A A15C C66U	≤ 0.5
C5A A15C G67U	0.526
C4U G48A C60G	≤ 0.5
C5A A14G G17C C29A C33G C34U A36U	0.648
C4U U26A A69U	0.641
C4U U53C	0.869
C4U U8C C11A G12A U28C G44C	≤ 0.5
C5A A20G U26A A40G G58C G67U	≤ 0.5
C5A A14G C24A A43G G63U	≤ 0.5
C4U G52A U59A	0.592
C5A A42U G67A	≤ 0.5
C5A A14C A36G G39C C46A A65C	≤ 0.5
C5A A20G U35G G41A G56A A70C	≤ 0.5
C5A A40U G41C	0.614
C4U U26A G56A	0.632
C5A A37C A40C A45U A57C A70U	≤ 0.5
C4U U7A U8A	≤ 0.5
C4U U7C	1.08
C5A A40U G67A	0.659
C4U G56C A65U	≤ 0.5
C5A A21U A65G	0.636

Variant	yeast fitness
C5A A40G	0.713
C4U G41C C55G	0.539
C4U U26A C31G	0.603
C5A A20U C55U C61U A65G	≤ 0.5
C5A A20C C22A A36C A69U	0.587
C4U U7C G23A A40U A42C	≤ 0.5
C4U U26G U59C C62A	0.679
C5A A15U U47C	≤ 0.5
C5A A36G	0.886
C5A A20C C22A A36C C55A A69U	≤ 0.5
C5A A14C G68A	≤ 0.5
C5A A14G A40G G41A A45U U53C A57C	≤ 0.5
C4U U13C C29G G38C	≤ 0.5
C5A C11G	0.657
C4U U13A A14U C29U C30U A37G	≤ 0.5
C4U G44A C46U A69C	0.829
C5A A15C U16A C31G C34U A69U	≤ 0.5
C4U U7G C34G A70U	≤ 0.5
C4U G25A G56A	0.645
C5A A15U	0.626
C5A A15G	0.779
C4U U19A G50A G68U	≤ 0.5
C4U U28A	0.749

Reference: the RNAGym collection of RNA variant scans (doi:10.1126/science.aae0568)
